Data reported in ChEMBL document CHEMBL1132646, “Synthesis and evaluation of new sulfur-containing L-arginine-derived inhibitors of nitric oxide synthase” (J Med Chem, 1999).

Key:
[1] = target: T1, Nitric oxide synthase, inducible (Mus musculus, UniProt P29477); assay: Inhibitory concentration against mouse inducible nitric oxide synthase (iNOS)
T1 sequence (P29477 whole entry): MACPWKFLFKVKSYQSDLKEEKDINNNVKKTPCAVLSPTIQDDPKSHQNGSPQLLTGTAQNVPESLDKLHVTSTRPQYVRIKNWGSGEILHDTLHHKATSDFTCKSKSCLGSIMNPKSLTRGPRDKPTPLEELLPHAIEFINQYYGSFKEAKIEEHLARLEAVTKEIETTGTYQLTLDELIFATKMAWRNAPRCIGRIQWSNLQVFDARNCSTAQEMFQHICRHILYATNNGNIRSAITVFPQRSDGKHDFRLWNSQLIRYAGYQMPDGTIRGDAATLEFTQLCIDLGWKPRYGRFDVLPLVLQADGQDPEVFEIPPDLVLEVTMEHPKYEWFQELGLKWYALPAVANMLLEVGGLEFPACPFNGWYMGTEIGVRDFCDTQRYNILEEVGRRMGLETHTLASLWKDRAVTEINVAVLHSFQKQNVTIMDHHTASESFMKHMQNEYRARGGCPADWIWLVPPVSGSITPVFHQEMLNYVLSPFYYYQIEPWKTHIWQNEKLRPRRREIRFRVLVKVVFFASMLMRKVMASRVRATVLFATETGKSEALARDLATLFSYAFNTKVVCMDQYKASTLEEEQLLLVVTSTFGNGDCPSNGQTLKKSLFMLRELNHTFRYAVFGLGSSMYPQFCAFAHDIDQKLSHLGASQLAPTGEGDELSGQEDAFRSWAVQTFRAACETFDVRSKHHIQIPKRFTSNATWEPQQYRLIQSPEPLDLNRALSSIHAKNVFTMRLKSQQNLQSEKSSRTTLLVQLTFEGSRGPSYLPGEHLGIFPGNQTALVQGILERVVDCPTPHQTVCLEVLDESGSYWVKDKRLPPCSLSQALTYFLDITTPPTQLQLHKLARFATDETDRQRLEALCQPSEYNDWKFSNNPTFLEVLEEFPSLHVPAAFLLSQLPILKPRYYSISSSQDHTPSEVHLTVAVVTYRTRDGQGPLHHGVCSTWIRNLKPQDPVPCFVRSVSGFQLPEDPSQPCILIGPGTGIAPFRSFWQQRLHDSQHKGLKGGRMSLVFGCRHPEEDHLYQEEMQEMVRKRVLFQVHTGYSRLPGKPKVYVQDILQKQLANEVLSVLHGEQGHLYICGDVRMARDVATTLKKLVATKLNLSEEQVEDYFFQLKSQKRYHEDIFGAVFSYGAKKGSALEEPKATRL
How it was run: (§1)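 Citrulline formation: 20 mM HEPES pH 7.4, 50 μM L-arginine with 0.05 μCi [14C]-L-arginine, 4 μM FAD/FMN/H4B, 1 mM DTT, 1 mg/mL BSA, varied inhibitor; nNOS 12.5 nM, eNOS 25 nM (both plus 1 mM CaCl2, 15 μg/mL calmodulin), iNOS 2.5 nM (mouse, His6-tagged). Initiated with NADPH, 10 min room temperature, stopped pH 5.5 EDTA; [14C]-citrulline separated on Dowex cation exchange, scintillation counted; duplicate.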

Nitric oxide synthase 3 = target: T2, Nitric oxide synthase 3 (Homo sapiens, UniProt P29474); assay: Inhibitory concentration against mammalian endothelial nitric oxide synthase (eNOS); how it was run: as §1
T2 sequence (P29474 whole entry): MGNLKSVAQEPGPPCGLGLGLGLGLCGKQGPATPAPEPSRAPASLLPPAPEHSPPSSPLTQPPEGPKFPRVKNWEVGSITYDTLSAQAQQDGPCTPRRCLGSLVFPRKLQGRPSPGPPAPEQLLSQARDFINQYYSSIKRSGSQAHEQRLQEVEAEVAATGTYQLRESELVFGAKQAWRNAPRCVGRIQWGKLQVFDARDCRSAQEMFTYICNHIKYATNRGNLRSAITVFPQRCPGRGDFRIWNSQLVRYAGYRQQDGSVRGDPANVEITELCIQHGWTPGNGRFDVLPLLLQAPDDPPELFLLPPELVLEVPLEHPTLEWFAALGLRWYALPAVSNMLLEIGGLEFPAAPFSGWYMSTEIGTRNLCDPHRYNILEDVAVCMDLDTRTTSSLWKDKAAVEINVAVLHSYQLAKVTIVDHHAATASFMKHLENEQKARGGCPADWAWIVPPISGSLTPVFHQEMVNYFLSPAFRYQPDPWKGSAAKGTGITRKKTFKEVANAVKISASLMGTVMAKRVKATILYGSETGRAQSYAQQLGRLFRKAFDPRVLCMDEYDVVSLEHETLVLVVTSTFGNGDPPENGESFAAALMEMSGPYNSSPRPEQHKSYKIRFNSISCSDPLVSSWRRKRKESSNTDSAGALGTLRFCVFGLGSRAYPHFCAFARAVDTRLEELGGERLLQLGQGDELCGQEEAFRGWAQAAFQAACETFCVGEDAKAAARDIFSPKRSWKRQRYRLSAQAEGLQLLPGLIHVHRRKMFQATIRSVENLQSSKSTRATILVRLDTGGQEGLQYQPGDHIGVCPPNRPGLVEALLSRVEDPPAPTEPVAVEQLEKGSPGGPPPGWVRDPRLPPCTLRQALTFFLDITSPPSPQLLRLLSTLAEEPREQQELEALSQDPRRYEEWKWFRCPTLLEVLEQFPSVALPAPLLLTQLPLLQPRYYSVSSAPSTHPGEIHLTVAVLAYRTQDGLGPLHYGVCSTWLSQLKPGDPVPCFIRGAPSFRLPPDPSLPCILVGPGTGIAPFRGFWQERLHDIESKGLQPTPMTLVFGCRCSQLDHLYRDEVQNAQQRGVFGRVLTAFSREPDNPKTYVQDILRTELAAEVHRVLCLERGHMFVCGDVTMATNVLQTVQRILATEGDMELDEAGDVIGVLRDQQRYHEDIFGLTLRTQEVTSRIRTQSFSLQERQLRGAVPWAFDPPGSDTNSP

[2] = target: T1, Nitric oxide synthase, inducible; assay: Effective concentration against NADPH oxidase activity of iNOS
How it was run: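 Mouse His6-tagged iNOS (E. coli BL21-DE3 expressed, Ni-NTA purified), 0.5 μM, in 40 mM HEPES pH 7.4 with 0.3 mM DTT, 4 μM each FAD/FMN/H4B, 10 units/mL catalase and SOD, varied analogue concentrations; started with 0.1 mM NADPH. NADPH oxidation rate followed as absorbance drop at 340 nm, 37 °C, triplicate; EC50 for decreased oxidase activity.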

Nitric oxide synthase 1 = Nitric oxide synthase 1 (Homo sapiens, UniProt P29475); assay: Inhibitory concentration against mammalian Neuronal nitric oxide synthase (nNOS); how it was run: as §1
Sequence of Nitric oxide synthase 1 (P29475 whole entry): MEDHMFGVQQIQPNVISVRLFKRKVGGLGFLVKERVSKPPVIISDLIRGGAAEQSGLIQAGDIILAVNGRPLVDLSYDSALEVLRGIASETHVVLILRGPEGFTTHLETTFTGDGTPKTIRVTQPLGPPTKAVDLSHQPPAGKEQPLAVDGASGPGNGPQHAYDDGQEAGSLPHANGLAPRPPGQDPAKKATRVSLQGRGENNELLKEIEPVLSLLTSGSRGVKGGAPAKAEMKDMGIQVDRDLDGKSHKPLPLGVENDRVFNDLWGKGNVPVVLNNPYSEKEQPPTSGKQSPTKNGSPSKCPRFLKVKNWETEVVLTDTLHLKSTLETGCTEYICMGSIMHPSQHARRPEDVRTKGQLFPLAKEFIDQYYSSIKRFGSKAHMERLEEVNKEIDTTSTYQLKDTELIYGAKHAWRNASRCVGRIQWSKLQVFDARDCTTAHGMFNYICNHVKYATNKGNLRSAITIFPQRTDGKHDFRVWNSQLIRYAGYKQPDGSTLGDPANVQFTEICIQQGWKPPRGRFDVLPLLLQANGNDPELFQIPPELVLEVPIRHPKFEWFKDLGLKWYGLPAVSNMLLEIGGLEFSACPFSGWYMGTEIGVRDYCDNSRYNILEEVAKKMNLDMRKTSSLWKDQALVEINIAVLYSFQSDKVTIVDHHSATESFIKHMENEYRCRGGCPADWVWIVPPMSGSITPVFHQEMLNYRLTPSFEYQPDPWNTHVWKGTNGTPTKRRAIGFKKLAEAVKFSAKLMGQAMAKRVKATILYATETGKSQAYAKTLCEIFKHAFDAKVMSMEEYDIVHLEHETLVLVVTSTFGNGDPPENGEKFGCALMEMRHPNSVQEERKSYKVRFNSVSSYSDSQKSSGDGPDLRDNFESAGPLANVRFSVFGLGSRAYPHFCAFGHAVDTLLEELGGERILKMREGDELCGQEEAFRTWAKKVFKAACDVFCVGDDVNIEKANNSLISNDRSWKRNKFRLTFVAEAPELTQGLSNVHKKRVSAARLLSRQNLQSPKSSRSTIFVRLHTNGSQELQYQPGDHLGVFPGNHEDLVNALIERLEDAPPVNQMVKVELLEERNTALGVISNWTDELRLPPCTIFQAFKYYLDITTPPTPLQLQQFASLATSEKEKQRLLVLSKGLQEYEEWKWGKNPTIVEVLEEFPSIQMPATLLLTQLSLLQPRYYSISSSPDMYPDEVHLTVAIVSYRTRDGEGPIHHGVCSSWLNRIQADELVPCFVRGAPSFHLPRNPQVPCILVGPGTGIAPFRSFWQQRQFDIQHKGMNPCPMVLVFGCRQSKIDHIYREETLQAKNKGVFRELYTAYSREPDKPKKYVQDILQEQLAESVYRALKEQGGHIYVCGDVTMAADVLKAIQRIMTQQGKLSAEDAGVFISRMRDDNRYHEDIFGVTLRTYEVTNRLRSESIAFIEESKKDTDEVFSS

| IC50 [1] | Ki [1] | IC50 (Nitric oxide synthase 3) | EC50 [2] | IC50 (Nitric oxide synthase 1) | SMILES |
| --- | --- | --- | --- | --- | --- |
| 320 µM | 58 µM | 752 µM | 180 µM | 327 µM | CS/C(=N/N)NCCC[C@H](N)C(=O)O |
| 13 µM | 7 µM | 19.7 µM | 6.6 µM | 6.7 µM | CS/C(=N/O)NCCC[C@H](N)C(=O)O |
| 3710 µM | 202 µM | 3060 µM | 190 µM | 1620 µM | NNC(=S)NCCC[C@H](N)C(=O)O |
